OXTR ag – agonists of human oxytocin receptor. CHO-OTR cells, Fluo-8 calcium fluorescence; normalized: DMSO 0%, oxytocin 100%. P30559. activation, % at 3 µM. 0.32% of 320,000 active. AID 2435;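 active = activation above the mean of all tested compounds plus 3 SD, cutoff set per screening run, cut at about 20% in these data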;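 also: peak over basal fluorescence ratio from a 100 s FLIPR kinetic read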
Target sequence (P30559 whole entry, looked up): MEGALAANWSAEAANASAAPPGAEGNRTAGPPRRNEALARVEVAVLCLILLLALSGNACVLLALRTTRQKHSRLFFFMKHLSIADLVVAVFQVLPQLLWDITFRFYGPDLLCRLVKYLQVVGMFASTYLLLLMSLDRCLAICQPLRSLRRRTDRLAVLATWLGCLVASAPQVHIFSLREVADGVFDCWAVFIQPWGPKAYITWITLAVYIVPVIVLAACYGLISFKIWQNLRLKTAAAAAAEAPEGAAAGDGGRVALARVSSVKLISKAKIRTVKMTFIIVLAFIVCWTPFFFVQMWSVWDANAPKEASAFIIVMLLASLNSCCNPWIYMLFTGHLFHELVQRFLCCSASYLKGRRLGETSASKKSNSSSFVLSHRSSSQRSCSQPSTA
V1R ag counter – activates human V1a receptor in oxytocin agonist counter-screen; P37288; CHO-V1R cells, Fluo-8 calcium fluorescence, agonist mode; 0% DMSO, 100% 3 nM vasopressin; activation, % at 3 µM; 0.25% of 320,000 active; AID 2797;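 active = activation above the mean activation of all tested compounds plus 3 SD, per screening run, cut at about 20% in these data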;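 also: signal is peak over basal fluorescence ratio across a 100 second FLIPR read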
zfTRPN1 agonist – zebrafish TRPN1 (NompC) channel agonism | HEK293 zebrafish TRPN1-YFP, Fluo-8 calcium fluorescence; 100% = response to 87 µM carbachol | activation, % at 3 µM | 0.18% of 220,000 active;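 active = activation above its plate's cutoff, the mean activation of test wells on that plate plus 3 SD, cut at about 19% in these data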;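 also: 0% = DMSO alone and 100% = 87 µM carbachol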
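System: zebrafish TRPN1-YFP in HEK293 cells / Dosing: 3 µM single point / Timing: dye loading 1 h at 37 °C, then 30 min room temperature / Signal: Fluo-8 calcium fluorescence, excitation 470-495 nm, emission 515-575 nm / Read-out basis: percent activation from peak over basal fluorescence ratio, control-normalized / Control set: high carbachol 87 µM, low DMSO alone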
TRPML3 agonist – activates the human TRPML3 channel. AID 1448. HEK293 TRPML3-YFP, Fluo-8 calcium fluorescence; 100% = the carbachol control signal. Q8TDD5. activation, % at 3 µM. 0.29% of 220,000 active;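 active = activation above its plate's cutoff, the mean activation of the plate's test wells plus 3 SD, cut at about 12% in these data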;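 also: 0% = DMSO only wells and 100% = carbachol wells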
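system = HEK293 cells stably carrying human TRPML3-YFP | doses = one concentration, 3 µM nominal, 0.3% DMSO | timing = dye loading 1 h 37 °C then 30 min ambient, 125 s read | detection = Fluo-8 calcium dye fluorescence, ex 470-495, em 515-575 nm | benchmarks = high control carbachol 87 µM, low control DMSO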
OXTR potentiator – potentiates the human oxytocin receptor response; P30559; CHO-OTR cells, Fluo-8 calcium fluorescence, potentiator mode; 0% = oxytocin EC15, 100% = EC100; activation, % at 3 µM; 0.061% of 320,000 active;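 active = activation above that plate's cutoff, the mean activation of tested compounds plus 3 SD, cut at about 6.6% in these data, passing the limit was not always enough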;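 also: 100% uses oxytocin at 75 nM as the full agonist control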
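Dosing: Single dose, 3.0 µM nominal final compound concentration | Material: Human OTR in CHO cells | Technique: Kinetic Fluo-8 calcium fluorescence | Benchmarks: EC15 oxytocin alone as 0%, 75 nM oxytocin as 100% | Probe or stimulus: Oxytocin at about EC15, sub-maximal agonist stimulus | Incubation: Compound 6 min at room temperature before oxytocin, 100 s read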
OXTR agonist cf – human OXTR agonism, confirmation; CHO-OTR cells, Fluo-8 calcium fluorescence, agonist; 20% of 390 active; AID 434963; activation, % at 3 µM; shares compounds with OXTR ag;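 active = mean activation above about 20% derived from the earlier single-dose screen, limit read from the data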;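 also: peak over minimum fluorescence ratio per well during a 100 second FLIPR read; 0% = DMSO alone and 100% = oxytocin high control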
V1aR counter 3x – V1R agonism in triplicate, counter-screen for OXTR agonists; CHO-V1R cells, Fluo-8 calcium fluorescence, agonist; activation, % at 3 µM; 10% of 390 active; AID 434991; shares compounds with OXTR ag;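 active = mean activation over triplicate exceeds the hit threshold set in the earlier primary screen, cut at about 20% in these data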;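 also: peak over basal fluorescence ratio within a 100 second read; 0% = DMSO alone and 100% = 3 nM vasopressin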
Numbers without * were called inactive; ! = not active in a repeat. Compounds with a hit are over-represented: about 0.58% of the library has one in this group of screens.

How did COc1ccc(C(=O)NN(C)c2nc(C(F)(F)F)nc3ccccc23)cc1 do in these assays?
OXTR ag: 1; V1R ag counter: 4; zfTRPN1 agonist: -1; TRPML3 agonist: 0; OXTR potentiator: -11

What do the screens show for `COc1cc(/C=N/OCC(=O)Nc2cc(C)on2)ccc1OCc1ccccc1`?
OXTR ag: 24*; V1R ag counter: 15; zfTRPN1 agonist: 8; TRPML3 agonist: 1; OXTR potentiator: -21; OXTR agonist cf: 16; V1aR counter 3x: 8

What do the screens show for `COc1ccc(C(=O)Nc2ccc(N3CCN(C(C)=O)CC3)cc2)cc1[N+](=O)[O-]`?
OXTR ag: 25*; V1R ag counter: -1; zfTRPN1 agonist: 1; TRPML3 agonist: 1; OXTR potentiator: -12; OXTR agonist cf: 1; V1aR counter 3x: 0

How did O=S(=O)(c1ccc(N2CCC(c3ccc(Cl)cc3)=N2)cc1)N(CCO)CCO do in these assays?
OXTR ag: 9; V1R ag counter: 19; zfTRPN1 agonist: -1; TRPML3 agonist: 1; OXTR potentiator: -21

How did COc1ccc(NS(=O)(=O)c2ccc(-n3nnc4ccccc43)c([N+](=O)[O-])c2)cc1 do in these assays?
OXTR ag: 24*; V1R ag counter: 8; zfTRPN1 agonist: 8; TRPML3 agonist: 2; OXTR potentiator: -11; OXTR agonist cf: 13; V1aR counter 3x: 8

How did COc1ccc(/C=C(/NC(=O)c2ccccc2)C(=O)N2CCCC2)cc1OC do in these assays?
OXTR ag: 28*; V1R ag counter: 2; OXTR potentiator: -13; OXTR agonist cf: 1; V1aR counter 3x: 0

How did Cn1c(=O)c2c(nc(CN3CCC(C(N)=O)CC3)n2Cc2ccccc2F)n(C)c1=O do in these assays?
OXTR ag: 2; V1R ag counter: 1; zfTRPN1 agonist: 0; TRPML3 agonist: 0; OXTR potentiator: -1

How did CCSc1nsc(NC(=O)Nc2cccc(F)c2)n1 do in these assays?
OXTR ag: 20*; V1R ag counter: 16; OXTR potentiator: -26; OXTR agonist cf: 12; V1aR counter 3x: 13

How did O=C(N1CCCCCC1)N1CCN(S(=O)(=O)c2ccccc2)CC1 do in these assays?
OXTR ag: 1; V1R ag counter: 0; zfTRPN1 agonist: 0; TRPML3 agonist: 0; OXTR potentiator: 5

What do the screens show for `CC(=O)N(CC(=O)Nc1nn(-c2ccccc2)nc1C(N)=O)Cc1ccccc1`?
OXTR ag: -2; V1R ag counter: -1; zfTRPN1 agonist: 0; TRPML3 agonist: 0; OXTR potentiator: 2

Results for COC(=O)c1cccc(C(=O)N2CCCC(Nc3ccc(C)c(C)c3)C2)c1 (stereo not given) ?
OXTR ag: -1; V1R ag counter: 0; OXTR potentiator: -1

What do the screens show for `CCc1ccccc1OC[C@@H](O)CN[C@H]1CCCc2ccccc21`?
OXTR ag: 22*; V1R ag counter: 14; OXTR potentiator: -19; OXTR agonist cf: 10; V1aR counter 3x: 7

What do the screens show for `O=c1c2[nH]c3ccccc3c2ncn1CCC1=CCCCC1`?
OXTR ag: -1; V1R ag counter: -1; zfTRPN1 agonist: 0; TRPML3 agonist: 2; OXTR potentiator: -5

How did CC(=O)Nc1ccc(NC(=O)C(C)OC(=O)/C(C#N)=C/c2ccc(N(C)C)cc2)cc1 (stereo not given) do in these assays?
OXTR ag: 20*; V1R ag counter: 16; OXTR potentiator: -23; OXTR agonist cf: 13; V1aR counter 3x: 13

How did Cc1ccc(NS(=O)(=O)c2ccc(C(=O)NCC(c3ccco3)N3CCCCC3)cc2)cc1 (stereo not given) do in these assays?
OXTR ag: 24*; V1R ag counter: 16; OXTR potentiator: -17; OXTR agonist cf: 24*; V1aR counter 3x: 12

Results for CCCN(CC1CC1)C(=O)Nc1ccccc1C ?
OXTR ag: -2; V1R ag counter: -1; zfTRPN1 agonist: 2; TRPML3 agonist: 0; OXTR potentiator: -11

What do the screens show for `C1=C(CCNc2ncnc3c2[nH]c2ccccc23)CCCC1`?
OXTR ag: 21*; V1R ag counter: 8; zfTRPN1 agonist: 21*; TRPML3 agonist: 8; OXTR potentiator: -8; OXTR agonist cf: 16; V1aR counter 3x: 14

Results for CC(C)(C)CC(C)(C)NCC(O)COc1ccc2c(c1)CCC2 (stereo not given) ?
OXTR ag: 21*; V1R ag counter: 15; zfTRPN1 agonist: 1; TRPML3 agonist: 1; OXTR potentiator: -11; OXTR agonist cf: 5; V1aR counter 3x: 4

What do the screens show for `CCc1ccc(OC(C)C(=O)Nc2ccc(S(=O)(=O)Nc3nccs3)cc2)cc1` (stereo not given)?
OXTR ag: 20*; V1R ag counter: 10; OXTR potentiator: -14; OXTR agonist cf: 5; V1aR counter 3x: 8

How did COC(C(=O)Nc1ccc(S(=O)(=O)Nc2ccc(F)cc2)cc1)c1ccccc1 (stereo not given) do in these assays?
OXTR ag: 20*; V1R ag counter: 16; zfTRPN1 agonist: 15; TRPML3 agonist: 6; OXTR potentiator: -10; OXTR agonist cf: 23*; V1aR counter 3x: 14

Results for OC(c1cc(C(F)(F)F)nc2c(C(F)(F)F)cccc12)C1CCCCN1 (stereo not given) ?
OXTR ag: 24*; V1R ag counter: 11; OXTR potentiator: -16; OXTR agonist cf: 9; V1aR counter 3x: 8

What do the screens show for `CCCCn1c(N)c(N(CC(C)C)C(=O)c2ccc(-c3ccc(Cl)cc3)o2)c(=O)[nH]c1=O`?
OXTR ag: -3; V1R ag counter: -2; OXTR potentiator: -6

What do the screens show for `CCCCCCCCCCOC(=O)Cn1c(COc2ccc(Cl)cc2)[n+](C)c2ccccc21`?
OXTR ag: 17; V1R ag counter: 18; OXTR potentiator: -11

What do the screens show for `COc1cc(CNCCc2ccccc2)ccc1OCc1ccc(Cl)nc1`?
OXTR ag: 15; V1R ag counter: 7; zfTRPN1 agonist: 1; TRPML3 agonist: 0; OXTR potentiator: -10

Results for COc1nccnc1NS(=O)(=O)c1ccc(N=Cc2c(C)[nH]n(-c3ccc(Cl)cc3)c2=O)cc1 ?
OXTR ag: 0; V1R ag counter: 0; zfTRPN1 agonist: 1; TRPML3 agonist: 0; OXTR potentiator: -5

Results for CN(C)/C=N/NC(=O)c1ccccc1Cl ?
OXTR ag: 0; V1R ag counter: 0; zfTRPN1 agonist: 1; TRPML3 agonist: 1; OXTR potentiator: 8

Screens: PubChem BioAssay, The Scripps Research Institute Molecular Screening Center
